Assay results published in ChEMBL document CHEMBL1759937, “Pyridinesulfonylureas and pyridinesulfonamides as selective bombesin receptor subtype-3 (BRS-3) agonists” (Bioorg Med Chem Lett, 2011).

How the values were obtained:
[1] = biological target: T1, Bombesin receptor subtype-3 (Homo sapiens, UniProt P32247); assay: Binding affinity to human BRS3
T1 sequence (P32247 whole entry): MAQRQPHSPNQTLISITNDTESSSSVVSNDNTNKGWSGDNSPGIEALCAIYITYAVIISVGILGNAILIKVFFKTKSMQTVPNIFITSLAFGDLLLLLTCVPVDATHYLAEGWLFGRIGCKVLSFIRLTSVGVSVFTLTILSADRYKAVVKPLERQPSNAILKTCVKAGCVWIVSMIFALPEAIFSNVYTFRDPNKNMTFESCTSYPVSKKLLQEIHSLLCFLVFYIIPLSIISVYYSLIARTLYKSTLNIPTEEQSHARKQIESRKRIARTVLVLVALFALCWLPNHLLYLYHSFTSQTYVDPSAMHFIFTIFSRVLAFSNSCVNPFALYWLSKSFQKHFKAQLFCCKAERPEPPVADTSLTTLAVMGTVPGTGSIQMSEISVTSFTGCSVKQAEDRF

[2] = biological target: T2, Bombesin receptor subtype-3 (Mus musculus) (UniProt O54798); assay: Agonist activity at mouse BRS3 by functional assay relative to control
T2 sequence (whole entry): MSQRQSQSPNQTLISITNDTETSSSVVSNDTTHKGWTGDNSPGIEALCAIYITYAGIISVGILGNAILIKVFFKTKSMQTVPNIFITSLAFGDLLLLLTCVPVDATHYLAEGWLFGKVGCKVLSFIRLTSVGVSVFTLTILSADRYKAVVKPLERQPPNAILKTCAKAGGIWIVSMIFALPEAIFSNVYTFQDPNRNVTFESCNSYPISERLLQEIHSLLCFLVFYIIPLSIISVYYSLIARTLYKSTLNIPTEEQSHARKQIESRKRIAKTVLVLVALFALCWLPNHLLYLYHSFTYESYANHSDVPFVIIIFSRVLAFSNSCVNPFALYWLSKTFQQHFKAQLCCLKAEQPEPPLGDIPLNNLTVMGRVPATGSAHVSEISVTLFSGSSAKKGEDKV
How it was run: (§1)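 HEK293AEQ cells expressing mouse BRS-3; bioluminescence read against log molar compound concentration. EC50 taken as the inflection point of the sigmoidal curve and normalized to the EC50 of an internal standard. Values under 2 µM with standard errors are means of at least three experiments; duplicate data are reported individually.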

[3] = biological target: T3, Bombesin receptor subtype-3 (Mus musculus, UniProt O54798); assay: Agonist activity at mouse BRS3 by functional assay; how it was run: as §1
T3 sequence (O54798 whole entry): T2 sequence (whole entry)

[4] = biological target: T1, Bombesin receptor subtype-3; assay: Agonist activity at human BRS3 by functional assay
[5] = Cmax in Sprague-Dawley rat at 1 mg/kg, iv or 4 mg/kg, po by LC/MS/MS; assay type: ADME, organism-based; settings: in vivo
How it was run: (§2)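 Male Sprague–Dawley rats. Blood collected at various time points into lithium heparin tubes and centrifuged; plasma stored at -70 °C until analysis. Plasma extracted by protein precipitation and quantified by LC/MS/MS.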

[6] = Plasma clearance in Sprague-Dawley rat at 1 mg/kg, iv or 4 mg/kg, po; assay type: ADME, organism-based; how it was run: as §2
[7] = Volume of distribution at steady state in Sprague-Dawley rat at 1 mg/kg, iv or 4 mg/kg, po; assay type: ADME, organism-based; settings: in vivo, read-out: Vdss; how it was run: as §2
[8] = Mean residence time in Sprague-Dawley rat at 1 mg/kg, iv or 4 mg/kg, po; assay type: ADME, organism-based; settings: in vivo; how it was run: as §2
[9] = Bioavailability in Sprague-Dawley rat at 1 mg/kg, iv or 4 mg/kg, po; assay type: ADME, organism-based; settings: in vivo; how it was run: as §2
[10] = Half life in Sprague-Dawley rat at 1 mg/kg, iv or 4 mg/kg, po; assay type: ADME, organism-based; settings: in vivo; how it was run: as §2
[11] = biological target: T1, Bombesin receptor subtype-3
[12] = biological target: T1, Bombesin receptor subtype-3; assay: Agonist activity at human BRS3 expressed in HEK293AEQ cells using 10 uM dy-peptide by bioluminescence assay
[13] = biological target: Gastrin-releasing peptide receptor (Homo sapiens) (UniProt P30550)
Gastrin-releasing peptide receptor (Homo sapiens), sequence (P30550 whole entry, looked up): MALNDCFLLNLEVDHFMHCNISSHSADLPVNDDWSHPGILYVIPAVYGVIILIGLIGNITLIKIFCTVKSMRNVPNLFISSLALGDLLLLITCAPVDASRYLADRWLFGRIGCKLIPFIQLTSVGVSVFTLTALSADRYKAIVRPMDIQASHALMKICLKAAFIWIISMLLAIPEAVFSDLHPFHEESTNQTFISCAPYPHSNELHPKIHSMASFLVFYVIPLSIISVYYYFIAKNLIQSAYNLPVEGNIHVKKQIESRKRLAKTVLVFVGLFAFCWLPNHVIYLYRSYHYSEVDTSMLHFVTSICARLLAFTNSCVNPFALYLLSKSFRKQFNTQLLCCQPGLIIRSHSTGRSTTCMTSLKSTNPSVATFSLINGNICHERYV

[14] = biological target: Neuromedin-B receptor (Homo sapiens) (UniProt P28336)
Neuromedin-B receptor (Homo sapiens), sequence (P28336 whole entry, looked up): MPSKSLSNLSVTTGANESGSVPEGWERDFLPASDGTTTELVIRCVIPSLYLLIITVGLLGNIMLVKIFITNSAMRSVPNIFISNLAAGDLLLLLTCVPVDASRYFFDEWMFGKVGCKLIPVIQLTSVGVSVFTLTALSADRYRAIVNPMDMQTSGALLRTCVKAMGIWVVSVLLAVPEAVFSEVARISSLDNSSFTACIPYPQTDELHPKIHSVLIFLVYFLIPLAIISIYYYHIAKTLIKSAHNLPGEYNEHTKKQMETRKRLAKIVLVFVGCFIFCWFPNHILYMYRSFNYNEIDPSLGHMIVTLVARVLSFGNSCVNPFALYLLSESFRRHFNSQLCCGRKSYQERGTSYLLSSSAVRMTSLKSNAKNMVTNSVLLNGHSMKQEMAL

Compound | IC50 [1] | Activity [2] | EC50 [3] | EC50 [4] | further results
CC(C)(C)c1cccc(NS(=O)(=O)c2cnccc2N[C@@H]2C[C@H]3CC[C@@H]2C3)c1 (racemic) | 520 nM | 102% | 160 nM | 2600 nM | 
CC(C)c1n[nH]c(NS(=O)(=O)c2cnccc2N[C@@H]2C[C@H]3CC[C@@H]2C3)n1 (racemic) | 770 nM | 72% | 410 nM | 4000 nM | 
CC(C)(C)CC(=O)NS(=O)(=O)c1cnccc1N[C@@H]1C[C@H]2CC[C@@H]1C2 (racemic) | > 10000 nM | 61% | 4900 nM | 8300 nM | 
O=S(=O)(Nc1nc(C2CCC2)n[nH]1)c1cnccc1N[C@@H]1C[C@H]2CC[C@@H]1C2 (racemic) |  | 84% |  |  | 
CC(C)(C)NC(=O)NS(=O)(=O)c1cnccc1N[C@H]1C[C@@H]2CC[C@H]1C2 | 630 nM | 93% | 110 nM | 720 nM | 
CCC(C)(C)NC(=O)NS(=O)(=O)c1cnccc1N[C@@H]1C[C@H]2CC[C@@H]1C2 (racemic) | 75 nM | 108% | 13 nM | 51 nM | 
CC(C)(C)NC(=O)NS(=O)(=O)c1cnccc1N[C@H]1C[C@H]2CC[C@]1(C)C2(C)C | 300 nM | 82% | 33 nM | 450 nM | 
CCC(C)(C)NC(=O)NS(=O)(=O)c1cnccc1NC1CC2CCC1C2 (racemic) |  |  |  |  | Cmax [5]: 2 µM; clearance [6]: 26 mL/min/kg; Vd [7]: 0.3 L/kg; MRT [8]: 11.4 min; bioavailability [9]: 41%; half-life [10]: 15 min
CC(C)NC(=O)NS(=O)(=O)c1cnccc1NC1CC2CCC1C2 (centres undefined) |  |  |  |  | IC50 [11]: 600 nM; EC50 [12]: 220 nM
CC(C)(C)c1cc(NS(=O)(=O)c2cnccc2N[C@@H]2C[C@H]3CC[C@@H]2C3)[nH]n1 (racemic) | 250 nM | 113% | 270 nM | 4000 nM | 
CC(C)(C)NC(=O)NS(=O)(=O)c1cnccc1NCc1ccccc1 | > 10000 nM | 20% | 6900 nM | 7500 nM | 
CC(C)(C)NC(=O)NS(=O)(=O)c1cnccc1N[C@@H]1C[C@H]2CC[C@@H]1C2 (racemic) [listing 1 of 2 here] |  | 101% |  |  | 
CC(C)(C)NC(=O)NS(=O)(=O)c1cnccc1N[C@@H]1C[C@H]2CC[C@@H]1C2 [listing 1 of 2 here] |  | 100% |  |  | 
CC(C)(C)NC(=O)NS(=O)(=O)c1cnccc1N[C@H]1CN2CCC1CC2 | > 10000 nM | 0% | > 10000 nM | > 10000 nM | 
O=S(=O)(Nc1nc(C2CCC2)n[nH]1)c1cnccc1NC1CC2CCC1C2 (single isomer, unassigned) [listing 1 of 2 here] | 310 nM |  | 190 nM | 1700 nM | 
CC(C)(C)NC(=O)NS(=O)(=O)c1cnccc1NN1CCCC1 | > 10000 nM | 5% | > 10000 nM | > 10000 nM | 
CC(C)(C)NC(=N)NS(=O)(=O)c1cnccc1N[C@@H]1C[C@H]2CC[C@@H]1C2 (racemic) | 9700 nM | 13% | 7000 nM | > 10000 nM | 
O=S(=O)(Nc1nnc(C2CCC2)[nH]1)c1cnccc1N[C@@H]1C[C@H]2CC[C@@H]1C2 (racemic) | 290 nM |  | 170 nM | 1200 nM | 
CN(C(=O)NC(C)(C)C)S(=O)(=O)c1cnccc1N[C@@H]1C[C@H]2CC[C@@H]1C2 (racemic) | 6700 nM | 49% | 6500 nM | 8300 nM | 
CC(C)(C)NC(=O)NS(=O)(=O)c1cnccc1NC1CC2CCC1C2 (centres undefined) |  |  |  |  | EC50 [13]: > 10000 nM; EC50 [14]: > 10000 nM
O=S(=O)(Nc1nc(C2CCC2)n[nH]1)c1cnccc1NC1CC2CCC1C2 (single isomer, unassigned) [listing 2 of 2 here] |  | 88% |  |  | 
CC(C)(C)NC(=O)NS(=O)(=O)c1cnccc1NC1CC2CCC1C2 (racemic) |  |  |  |  | Cmax [5]: 7 µM; clearance [6]: 14 mL/min/kg; Vd [7]: 0.57 L/kg; MRT [8]: 39.6 min; bioavailability [9]: 100%; half-life [10]: 288 min
CC(C)(C)NC(=O)NS(=O)(=O)c1cnccc1N[C@@H]1C[C@H]2CC[C@@H]1C2 [listing 2 of 2 here] | 68 nM |  | 21 nM | 55 nM | 
CC(C)(C)CC(C)(C)NC(=O)NS(=O)(=O)c1cnccc1N[C@@H]1C[C@H]2CC[C@@H]1C2 (racemic) | 530 nM | 102% | 100 nM | 350 nM | 
CC(C)(C)OC(=O)NS(=O)(=O)c1cnccc1N[C@@H]1C[C@H]2CC[C@@H]1C2 (racemic) | > 10000 nM | 89% | 590 nM | 8200 nM | 
CC(C)(C)c1csc(NS(=O)(=O)c2cnccc2N[C@@H]2C[C@H]3CC[C@@H]2C3)n1 (racemic) | 2500 nM | 81% | 200 nM | 2100 nM | 
CC(C)(C)NC(=O)NS(=O)(=O)c1cnccc1N[C@@H]1C[C@H]2CC[C@]1(C)C2(C)C | 660 nM | 88% | 90 nM | 1700 nM | 
CC(C)(C)NC(=O)NS(=O)(=O)c1cnccc1O[C@@H]1C[C@@H]2CC[C@H]1C2 | 880 nM | 77% | 320 nM | 1600 nM | 

More lines, main results first:

IC50 [1] | Activity [2] | EC50 [3] | EC50 [4] | Compound | further results
820 nM | 86% | 98 nM | 940 nM | CC(C)NC(=O)NS(=O)(=O)c1cnccc1N[C@H]1C[C@H]2CC[C@@H]1C2 (racemic) | 
68 nM |  | 51 nM | 380 nM | O=S(=O)(Nc1nc(C2CCC2)n[nH]1)c1cnccc1NC1CC2CCC1C2 (single isomer, unassigned; faster eluting) [listing 1 of 2 here] | 
 | 87% |  |  | O=S(=O)(Nc1nc(C2CCC2)n[nH]1)c1cnccc1NC1CC2CCC1C2 (single isomer, unassigned; faster eluting) [listing 2 of 2 here] | 
3800 nM | 63% | 1300 nM | 6800 nM | CC(C)(C)NC(=O)NS(=O)(=O)c1cnccc1NC1CCc2ccccc21 (racemic) | 
6200 nM | 91% | 340 nM | 6400 nM | CC(C)(C)NC(=O)NS(=O)(=O)c1ccccc1N[C@@H]1C[C@H]2CC[C@@H]1C2 (racemic) | 
510 nM | 88% | 86 nM | 440 nM | CC(C)NC(=O)NS(=O)(=O)c1cnccc1N[C@@H]1C[C@H]2CC[C@@H]1C2 (racemic) | 
650 nM | 96% | 180 nM | 640 nM | CN(C(=O)NS(=O)(=O)c1cnccc1N[C@@H]1C[C@H]2CC[C@@H]1C2)C(C)(C)C (racemic) | 
990 nM | 92% | 320 nM | 1200 nM | CC(C)(C)NC(=O)NS(=O)(=O)c1cnccc1O[C@@H]1C[C@H]2CC[C@@H]1C2 (racemic) | 
310 nM | 55% | 39 nM | 220 nM | O=C(NC12CC3CC(CC(C3)C1)C2)NS(=O)(=O)c1cnccc1N[C@@H]1C[C@H]2CC[C@@H]1C2 (mixture of isomers) | 
3000 nM | 43% | 4300 nM | 8100 nM | CC(C)(C)NC(=O)NS(=O)(=O)c1cnccc1NC(C)(C)c1ccccc1 | 
230 nM | 91% | 49 nM | 160 nM | CC(C)(C)NC(=O)NS(=O)(=O)c1cnccc1N[C@H]1C[C@H]2CC[C@@H]1C2 (racemic) | 
100 nM |  | 28 nM | 81 nM | CC(C)(C)NC(=O)NS(=O)(=O)c1cnccc1N[C@@H]1C[C@H]2CC[C@@H]1C2 (racemic) [listing 2 of 2 here] | 
400 nM | 90% | 260 nM | 450 nM | CC(C)(C)NC(=O)NS(=O)(=O)c1cnccc1NC1CCCCC1 | 
